In one data set the target is Clk (Cdc-like kinase) 2. Conditions: cited from earlier work.
Another data set concerns the target CK2α2β2 holoenzyme (Homo sapiens, UniProt P68400). Kind of data set: CK2 radiometric kinase assay, holoenzyme versus CK2α. The format is biochemical. The note with it: CK2β-independent peptide substrate. In short, it runs like this: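 Radiometric CK2 assay comparing isolated human recombinant CK2α with the CK2α₂β₂ holoenzyme across increasing test compound concentrations, using a CK2β-independent peptide substrate. ATP was 100 μM unless stated otherwise.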

In another data set the target is pim-1 (Homo sapiens, UniProt P11309). Put plainly: kinase selectivity profiling, residual kinase activity. It counts as biochemical. The note with it: read-out: % inhibition of pim-1. In short, it runs like this: (§1)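 The test compound was profiled against a panel of 44 human kinases, with ATP set to the Km of each kinase. Remaining activity was read as % inhibition of each kinase.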

The target in data set [1] is T1, CK2α (Homo sapiens, UniProt P68400). The description is as above. The format is biochemical. Conditions: compound at 50 μM. In outline:
as §1

In the next data set the target is EphA4 (Homo sapiens, UniProt P54764). The data set is described as above. The format is biochemical. Conditions: read-out: % inhibition of EphA4. In outline:
as §1

For data set [2], the target named is T1, CK2α. Kind of data set: CK2 radiometric kinase assay. The format is biochemical. The note with it: compared with compound 2.
Another data set concerns the target T2, CK2α^1–335 (Homo sapiens, UniProt P68400).
T2 sequence (P68400 1-335): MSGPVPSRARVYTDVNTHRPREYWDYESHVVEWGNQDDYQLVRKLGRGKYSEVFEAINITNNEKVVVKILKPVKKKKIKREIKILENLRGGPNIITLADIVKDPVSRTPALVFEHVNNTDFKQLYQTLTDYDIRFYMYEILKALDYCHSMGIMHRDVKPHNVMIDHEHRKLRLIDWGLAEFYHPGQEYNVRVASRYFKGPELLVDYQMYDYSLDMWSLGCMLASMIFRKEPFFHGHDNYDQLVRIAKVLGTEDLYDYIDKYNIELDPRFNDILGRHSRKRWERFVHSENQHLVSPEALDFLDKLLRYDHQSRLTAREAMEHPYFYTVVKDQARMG
Kind of data set: native mass spectrometry binding and competition. The note with it: 10 μM CK2α; for binding stoichiometry to CK2α by native mass spectrometry: 100 μM IP6 or 10–40 μM 6, 5% DMSO.

A further data set in a line: water solubility. It counts as physicochemical. The note with it: qualitative, relative to the other compounds of the series.
For data set [3], the target named is T1, CK2α. Put plainly: NMR Saturation Transfer Difference. It counts as binding. Conditions: compound 500 μM, CK2α 5 μM.
A further data set deals with T3, ACVR1 (ALK2) (Homo sapiens, UniProt Q04771).
T3 sequence (Q04771 21-509): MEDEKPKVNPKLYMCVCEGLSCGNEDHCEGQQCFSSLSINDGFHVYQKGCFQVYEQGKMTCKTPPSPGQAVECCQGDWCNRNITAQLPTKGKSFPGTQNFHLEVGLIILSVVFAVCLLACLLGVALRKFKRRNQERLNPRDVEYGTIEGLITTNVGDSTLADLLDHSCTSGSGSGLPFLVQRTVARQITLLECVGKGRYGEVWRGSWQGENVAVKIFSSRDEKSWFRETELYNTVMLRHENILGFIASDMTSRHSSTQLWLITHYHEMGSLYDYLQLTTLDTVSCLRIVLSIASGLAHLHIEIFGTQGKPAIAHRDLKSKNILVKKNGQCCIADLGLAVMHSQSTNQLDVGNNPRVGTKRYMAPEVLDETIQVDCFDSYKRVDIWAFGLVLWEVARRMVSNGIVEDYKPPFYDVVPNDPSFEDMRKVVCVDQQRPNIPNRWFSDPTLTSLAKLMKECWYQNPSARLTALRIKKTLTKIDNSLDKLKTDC
Put plainly: kinase selectivity profiling, residual kinase activity. It counts as biochemical. The note with it: read-out: % inhibition of ACVR1. In outline:
as §1

The next data set deals with GSK3β (Homo sapiens, UniProt P49841). The data set is described as above. It counts as biochemical. The note with it: read-out: % inhibition of GSK3β. In outline: as §1
The next data set concerns the target Clk4 (Homo sapiens, UniProt Q9HAZ1). The data set is described as above. The format is biochemical. The note with it: read-out: % inhibition of Clk4. In outline:
as §1

The next data set addresses Dyrk1A (Homo sapiens, UniProt Q13627). The description is as above. It counts as biochemical. Conditions: read-out: % inhibition of Dyrk1A. In outline: as §1
The target in the next data set is T4, MLCK (MLCK2) (Homo sapiens, UniProt Q32MK0).
T4 sequence (Q32MK0 1-819): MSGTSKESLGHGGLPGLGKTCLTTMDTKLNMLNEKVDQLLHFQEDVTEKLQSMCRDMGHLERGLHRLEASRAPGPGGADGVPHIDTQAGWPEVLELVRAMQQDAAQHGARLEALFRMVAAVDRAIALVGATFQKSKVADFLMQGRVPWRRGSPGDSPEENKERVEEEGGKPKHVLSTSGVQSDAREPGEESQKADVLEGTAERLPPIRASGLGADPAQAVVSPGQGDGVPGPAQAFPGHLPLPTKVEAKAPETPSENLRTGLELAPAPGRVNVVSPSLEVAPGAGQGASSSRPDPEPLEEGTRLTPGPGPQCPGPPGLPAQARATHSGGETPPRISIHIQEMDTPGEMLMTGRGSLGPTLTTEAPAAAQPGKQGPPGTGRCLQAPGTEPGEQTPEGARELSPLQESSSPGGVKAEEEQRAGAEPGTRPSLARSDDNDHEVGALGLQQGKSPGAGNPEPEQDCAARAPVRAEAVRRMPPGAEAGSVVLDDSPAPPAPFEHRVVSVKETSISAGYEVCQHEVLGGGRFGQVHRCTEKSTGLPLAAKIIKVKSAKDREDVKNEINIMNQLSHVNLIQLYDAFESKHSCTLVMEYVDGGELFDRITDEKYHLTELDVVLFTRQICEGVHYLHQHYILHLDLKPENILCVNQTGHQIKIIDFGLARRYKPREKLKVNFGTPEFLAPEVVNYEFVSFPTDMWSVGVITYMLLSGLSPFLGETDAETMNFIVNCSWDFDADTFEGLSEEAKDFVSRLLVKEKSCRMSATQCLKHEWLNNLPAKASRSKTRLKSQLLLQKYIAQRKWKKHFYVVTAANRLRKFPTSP
Described as above. It counts as biochemical. The note with it: read-out: % inhibition of MLCK. In outline:
as §1

The target in the next data set is Clk2 (Homo sapiens, UniProt P49760). The data set is described as above. The note with it: read-out: % inhibition of Clk2. The format is biochemical. In short, it runs like this:
as §1

Entries after “also recorded” stand apart in the source; their conditions may differ.

T1 sequence (P68400 whole entry): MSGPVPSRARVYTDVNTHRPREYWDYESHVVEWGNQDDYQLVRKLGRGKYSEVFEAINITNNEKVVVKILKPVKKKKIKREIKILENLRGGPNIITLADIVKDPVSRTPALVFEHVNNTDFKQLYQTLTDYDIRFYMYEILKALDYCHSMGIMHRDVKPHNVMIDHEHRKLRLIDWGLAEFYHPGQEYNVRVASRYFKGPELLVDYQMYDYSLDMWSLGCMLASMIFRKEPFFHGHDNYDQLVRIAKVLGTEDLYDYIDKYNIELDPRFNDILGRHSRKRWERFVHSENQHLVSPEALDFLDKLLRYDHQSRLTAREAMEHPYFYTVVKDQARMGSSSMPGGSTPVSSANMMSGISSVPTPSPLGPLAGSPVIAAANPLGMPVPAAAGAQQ
Chain of EphA4 (P54764 20-986): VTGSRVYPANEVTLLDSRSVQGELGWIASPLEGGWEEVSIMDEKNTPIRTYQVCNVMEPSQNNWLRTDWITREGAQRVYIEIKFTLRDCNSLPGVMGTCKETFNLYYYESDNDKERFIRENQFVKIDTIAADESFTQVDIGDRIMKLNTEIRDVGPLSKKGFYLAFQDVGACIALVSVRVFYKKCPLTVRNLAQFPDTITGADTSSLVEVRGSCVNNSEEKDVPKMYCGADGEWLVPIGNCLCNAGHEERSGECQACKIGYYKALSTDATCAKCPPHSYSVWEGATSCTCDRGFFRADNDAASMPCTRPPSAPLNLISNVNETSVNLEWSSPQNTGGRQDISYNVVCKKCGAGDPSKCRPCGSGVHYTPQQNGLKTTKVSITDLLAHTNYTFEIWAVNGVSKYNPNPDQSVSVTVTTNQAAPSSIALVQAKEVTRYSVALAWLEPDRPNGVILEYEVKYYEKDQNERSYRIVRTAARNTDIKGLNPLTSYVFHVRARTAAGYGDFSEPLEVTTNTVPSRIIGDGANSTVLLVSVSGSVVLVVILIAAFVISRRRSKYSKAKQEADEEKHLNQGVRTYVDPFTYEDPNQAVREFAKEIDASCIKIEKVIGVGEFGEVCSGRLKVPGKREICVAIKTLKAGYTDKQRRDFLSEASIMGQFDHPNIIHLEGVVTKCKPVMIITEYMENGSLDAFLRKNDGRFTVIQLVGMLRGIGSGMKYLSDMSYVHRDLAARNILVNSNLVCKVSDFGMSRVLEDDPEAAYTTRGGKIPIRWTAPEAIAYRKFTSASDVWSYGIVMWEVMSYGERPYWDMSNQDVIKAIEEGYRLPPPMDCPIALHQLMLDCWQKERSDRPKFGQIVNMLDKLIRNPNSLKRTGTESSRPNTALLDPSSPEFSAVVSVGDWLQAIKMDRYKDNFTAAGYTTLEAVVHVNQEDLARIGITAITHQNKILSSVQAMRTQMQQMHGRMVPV
Chain of pim-1 (P11309 whole entry): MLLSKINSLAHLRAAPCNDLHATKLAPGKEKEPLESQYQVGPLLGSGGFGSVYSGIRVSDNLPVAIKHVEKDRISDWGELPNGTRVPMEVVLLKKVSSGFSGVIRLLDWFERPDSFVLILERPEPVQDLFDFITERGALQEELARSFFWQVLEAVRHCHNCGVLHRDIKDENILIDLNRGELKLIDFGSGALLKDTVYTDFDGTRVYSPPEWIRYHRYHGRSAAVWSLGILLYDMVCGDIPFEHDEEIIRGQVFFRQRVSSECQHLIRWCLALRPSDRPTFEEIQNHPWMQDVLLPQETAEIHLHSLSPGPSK
Chain of CK2α2β2 holoenzyme (P68400 whole entry): as the sequence (P68400 whole entry) above
Chain of CK2α2β2 holoenzyme (P67870 whole entry partner): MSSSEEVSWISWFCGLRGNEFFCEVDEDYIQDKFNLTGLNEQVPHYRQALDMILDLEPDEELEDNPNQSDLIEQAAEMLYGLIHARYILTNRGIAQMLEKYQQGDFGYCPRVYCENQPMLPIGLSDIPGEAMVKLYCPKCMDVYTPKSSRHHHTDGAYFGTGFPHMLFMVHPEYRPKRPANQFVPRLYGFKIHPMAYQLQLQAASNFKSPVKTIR
Chain of Clk2 (P49760 whole entry): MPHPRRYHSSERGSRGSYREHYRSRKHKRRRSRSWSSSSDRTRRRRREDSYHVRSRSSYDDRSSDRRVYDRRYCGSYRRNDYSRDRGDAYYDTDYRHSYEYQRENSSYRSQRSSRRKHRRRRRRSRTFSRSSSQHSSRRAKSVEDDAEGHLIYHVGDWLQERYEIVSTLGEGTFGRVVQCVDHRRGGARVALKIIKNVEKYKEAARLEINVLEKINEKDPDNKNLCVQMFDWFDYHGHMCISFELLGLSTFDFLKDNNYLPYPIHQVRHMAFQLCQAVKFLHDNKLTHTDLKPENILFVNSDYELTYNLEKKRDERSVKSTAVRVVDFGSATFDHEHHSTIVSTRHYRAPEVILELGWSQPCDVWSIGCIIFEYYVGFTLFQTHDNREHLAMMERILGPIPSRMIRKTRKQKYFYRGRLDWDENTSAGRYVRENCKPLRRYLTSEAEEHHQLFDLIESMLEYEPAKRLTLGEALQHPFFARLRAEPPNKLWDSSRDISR
Chain of Clk4 (Q9HAZ1 whole entry): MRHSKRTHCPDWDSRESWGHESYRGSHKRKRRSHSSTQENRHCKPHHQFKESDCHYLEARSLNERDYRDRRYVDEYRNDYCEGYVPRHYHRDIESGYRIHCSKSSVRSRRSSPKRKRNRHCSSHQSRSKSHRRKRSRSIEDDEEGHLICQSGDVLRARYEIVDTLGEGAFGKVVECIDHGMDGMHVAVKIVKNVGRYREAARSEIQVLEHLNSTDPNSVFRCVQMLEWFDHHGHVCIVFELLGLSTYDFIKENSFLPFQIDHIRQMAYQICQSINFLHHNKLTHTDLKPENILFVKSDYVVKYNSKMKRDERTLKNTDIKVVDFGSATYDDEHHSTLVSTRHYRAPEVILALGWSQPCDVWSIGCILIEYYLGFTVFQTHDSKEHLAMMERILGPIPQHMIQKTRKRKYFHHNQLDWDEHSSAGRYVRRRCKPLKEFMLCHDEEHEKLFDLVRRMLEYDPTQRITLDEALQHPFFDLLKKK
Chain of GSK3β (P49841 whole entry): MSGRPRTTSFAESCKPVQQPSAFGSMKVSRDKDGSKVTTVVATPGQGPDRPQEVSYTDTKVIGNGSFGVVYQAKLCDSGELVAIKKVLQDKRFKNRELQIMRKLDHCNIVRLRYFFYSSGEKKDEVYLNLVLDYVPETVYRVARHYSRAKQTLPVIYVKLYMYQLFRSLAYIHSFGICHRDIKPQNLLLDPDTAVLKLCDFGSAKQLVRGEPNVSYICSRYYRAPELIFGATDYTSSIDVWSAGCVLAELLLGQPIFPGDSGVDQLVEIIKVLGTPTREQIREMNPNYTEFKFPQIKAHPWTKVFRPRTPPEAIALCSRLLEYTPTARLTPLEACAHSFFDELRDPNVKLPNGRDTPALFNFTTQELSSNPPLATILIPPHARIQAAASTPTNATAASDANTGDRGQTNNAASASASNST

For the compound `O=C(O)c1ccc2c(c1)nc(Nc1cccc(Cl)c1)c1ccncc12` [CX-4945, 5-(3-chlorophenylamino)benzo[c][2,6]naphthyridine-8-carboxylic acid], the IC50 at Clk (Cdc-like kinase) 2 was 4 nM.
Regarding `O=C(O)c1cccc(Nc2nc(-c3cccc([N+](=O)[O-])c3)cs2)c1` [Compound 1, 3-((4-(3-nitrophenyl)thiazol-2-yl)amino)benzoic acid], the “inhibition of CK2α2β2 holoenzyme compared with CK2α” value against CK2α2β2 holoenzyme was “inhibited to the same extent”.
Regarding `O=C(O)c1ccc(Nc2nc(-c3cccc([N+](=O)[O-])c3)cs2)cc1` [Compound 2, 4-((4-(3-nitrophenyl)thiazol-2-yl)amino)benzoic acid], the figures for the inhibition at 50 µM on pim-1 and at EphA4 were 54% and 55%, respectively. Besides, the “inhibition of CK2α” value at CK2α [1] is “full inhibition”.
With `O=[N+]([O-])c1cccc(-c2csc(Nc3ccccc3)n2)c1` [Compound 3, [4-(3-Nitro-phenyl)-thiazol-2-yl]-phenyl-amine], the “CK2α inhibitory activity, in words (SAR)” value on CK2α [2] was “significant loss of activity”.
The same measure, in the same setting: as for `COC(=O)c1ccc(Nc2nc(-c3cccc([N+](=O)[O-])c3)cs2)cc1` [Compound 4, 4-[4-(3-Nitro-phenyl)-thiazol-2-ylamino]-benzoic acid methyl ester], the entry is “significant loss of activity”; as for `O=C(O)c1ccc(Nc2nccs2)cc1` [Compound 5, 4-(Thiazol-2-ylamino)-benzoic acid], “complete lack of activity”.
As to `O=C(O)c1ccc(Nc2nc(-c3ccccc3)cs2)cc1` [Compound 6, 4-(4-Phenyl-thiazol-2-ylamino)-benzoic acid], the “binding stoichiometry to CK2α by native mass spectrometry” value at CK2α^1–335 is “various stoichiometries”. In addition, on CK2α^1–335 (10 μM compound, 100 μM IP6), the “native MS competition with IP6 for binding to CK2α” value was “competitive ligand of IP6”. Further, the water solubility entry in “water solubility” was “superior water solubility; also recorded: relatively good solubility in water”. Further, the “STD NMR competition with AMP-PNP for binding to CK2α” value at CK2α [3] (AMP-PNP 500 μM) is reported as “AMP-PNP was not able to bind to CK2α in the presence of 2-aminothiazole 6”. Besides, the “STD NMR competition with CX-4945 for binding to CK2α” value at CK2α [3] (CX-4945 100 μM) was “did not bind to the same site as CX-4945”.
On to `O=C(O)c1ccc(Nc2nc(-c3cccc(Br)c3)cs2)cc1` [Compound 7, 4-[4-(3-Bromo-phenyl)-thiazol-2-ylamino]-benzoic acid], for which the inhibition at 50 µM is 66% at ACVR1 (ALK2); 71% on GSK3β; 61% on Clk4; ~30% at Dyrk1A; 61% at MLCK (MLCK2); ~30% at Clk2. In addition, the inhibition at 50 µM on EphA4 worked out at 73%.
As for `O=C(O)c1ccc(Nc2nc(-c3ccccn3)cs2)cc1` [Compound 9, 4-(4-Pyridin-2-yl-thiazol-2-ylamino)-benzoic acid], in “water solubility”, the water solubility result was “superior water solubility; also recorded: relatively good solubility in water”.
As to `O=P(O)(O)OC1C(OP(=O)(O)O)C(OP(=O)(O)O)C(OP(=O)(O)O)C(OP(=O)(O)O)C1OP(=O)(O)O` (stereo not shown) [IP6, inositol hexakisphosphate, reference compound], the “binding stoichiometry to CK2α by native mass spectrometry” value at CK2α^1–335 was 1:1 and 1:2 stoichiometry.

As usually defined, the IC50 is the concentration that gives 50% inhibition. By inhibition is commonly meant the relative decrease from the control value, in per cent.

These data come from PMC7667462 (Journal of medicinal chemistry, 2019).
